Results gathered from unrelated publications.
Compare with care: the assays were run in different laboratories.
Target: Cyclin-dependent kinase 16 (CDK16, Homo sapiens, UniProt Q00536)

| Compound | effect on | method | tested at | remaining binding [%] |
| --- | --- | --- | --- | --- |
| N#Cc1ccccc1CSc1nnc2c(n1)[nH]c1ccccc12 | binding | competition with immobilised ligand | 10 µM | 100 |
| CNC(=O)[C@@H]1CC[C@@H](n2c(-c3ccc4cnccc4c3)nc3ccc(C(=O)NCc4cccc(C(N)=O)c4)cc32)C1 | binding | competition with immobilised ligand | 1 µM | 100 |
| c1ccc(N2CCN(Cc3nc4ccccc4[nH]3)CC2)nc1 | binding | competition with immobilised ligand | 1 µM | 100 |
| N[C@H]1CCN(c2nccc(-c3cnn4ncccc34)n2)C1 | binding |  | 1 µM | 100 |
| COCCOc1nc(-c2ccc(Cl)nc2)nc2c1CN(C(=O)c1ncn3ccccc13)CC2 | cell-free assay | competition with immobilised ligand | 0.1 µM | 100 |
| O=C(NCCCN1CCOCC1)c1ccc(Nc2ncc(Cl)c(-c3ccc(Cl)s3)n2)cc1 | binding | competition with immobilised ligand | 1 µM | 23 |
| C[C@H]1CCN(c2nccc(-c3cnn4ncccc34)n2)C1 | binding |  | 1 µM | 95 |
| C[C@@]1(Cc2ccc(C#N)cc2)C(=O)N(c2cc(Cl)cc(Cl)c2)c2ncc(C(=O)NC3(c4nc(C5CCC5)no4)CC3)n21 | cell-free assay | competition with immobilised ligand | 1 µM | 97 |
| CCN1CCN(Cc2ccc(C(=O)Nc3ccc(C)c(Oc4ccc5c(c4)CC(=O)N5)c3)cc2C(F)(F)F)CC1 | binding | competition with immobilised ligand | 1 µM | 100 |
| Cc1noc([C@H]2C[C@@H](c3ccc(C(F)(F)F)cc3)CN(C(=O)N3CCS(=O)(=O)C3)C2)n1 | cell-free assay | competition with immobilised ligand | 1 µM | 100 |
| C[C@@H]1CN(c2ccc3ncc(-c4ccc5[nH]nc(C6CC6)c5c4)n3n2)C[C@H](C)O1 | binding | competition with immobilised ligand | 50 nM | 98 |
| C=CC(=O)N1CCC(C(=O)NCC(=O)N2CCN(c3nc(-c4cnc(N)nc4C(F)F)nc(N4CCOCC4)n3)CC2)CC1 | binding | competition with immobilised ligand | 1 µM | 100 |
| CSc1cccnc1N1CCN(Cc2nc3ccccc3[nH]2)CC1 | cell-free assay | competition with immobilised ligand | 1 µM | 81 |
| CC1CCCN1c1nccc(-c2cnn3ncccc23)n1 (stereo not shown) | binding |  | 1 µM | 100 |
| c1cncc(-c2cccc(Nc3nccc(NC4CCCCC4)n3)c2)c1 | binding | competition with immobilised ligand | 10 µM | 95 |
| O=C(c1ccc(Nc2nccc(-c3cc4ccccc4s3)n2)cc1)N1CCC(N2CCCC2)CC1 | binding | competition with immobilised ligand | 1 µM | 58 |
| COc1cc(-c2cn(C3CCc4c(F)cccc4N(CC(F)(F)F)C3=O)nn2)ccc1-n1cnc(C)c1 (stereo not shown) | cell-free assay | competition with immobilised ligand | 1 µM | 82 |
| CN(c1nccc(-c2cnn3ncccc23)n1)C1CC1 | binding |  | 1 µM | 100 |
| CC(C)CC(=O)N1CCc2nc(-c3ccc(Br)cc3)nc(N(C)Cc3ccccc3)c2C1 | cell-free assay | competition with immobilised ligand | 0.1 µM | 100 |
| O=C(c1ccc(Nc2ncc(Cl)c(-c3ccc(Cl)s3)n2)cc1)N1CCC(N2CCCC2)CC1 | binding | competition with immobilised ligand | 1 µM | 0.2 |
| O=C(Nc1c[nH]nc1C(=O)NC1CCNCC1)c1cc(F)cc(F)c1 | binding | competition with immobilised ligand | 1 µM | 12 |
| Cc1cnn2ncc(-c3ccnc(N(C)C)n3)c2c1 | binding |  | 1 µM | 100 |
| Cc1c(NC(=O)c2cc(C(N)=O)nc3cc(F)ccc23)c(C(F)(F)F)nn1Cc1ccc(C(C)(C)C)cc1 | cell-free assay | competition with immobilised ligand | 1 µM | 100 |
| c1cnn2ncc(-c3ccnc(N4CCC45COC5)n3)c2c1 | binding |  | 1 µM | 97 |
| COc1cnc(Nc2cccc(S(N)(=O)=O)c2)nc1N1CCN(c2ccccc2)C(=O)C1 | binding | competition with immobilised ligand | 1 µM | 92 |
